The results in this text go back to PMC7299178 (Angewandte Chemie (International ed. in English), 2019).

The nature of data set [1]: Micelle size in water by TEM and DLS. It counts as physicochemical. In a few lines: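 Test material was a linear-brush diblock copolymer (PMMA block plus a peptide-acrylamide/DMA brush block), self-assembled into micelles in water. Particle diameter was measured by TEM imaging, and hydrodynamic diameter by DLS. TEM images were also taken after thermolysin treatment (thermolysin cleaves the Gly–Leu amide bond of the peptide side chains).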

A further data set concerns the target thermolysin (Bacillus thermoproteolyticus, UniProt P00800).

Chain of thermolysin (P00800 233-548, species assumed): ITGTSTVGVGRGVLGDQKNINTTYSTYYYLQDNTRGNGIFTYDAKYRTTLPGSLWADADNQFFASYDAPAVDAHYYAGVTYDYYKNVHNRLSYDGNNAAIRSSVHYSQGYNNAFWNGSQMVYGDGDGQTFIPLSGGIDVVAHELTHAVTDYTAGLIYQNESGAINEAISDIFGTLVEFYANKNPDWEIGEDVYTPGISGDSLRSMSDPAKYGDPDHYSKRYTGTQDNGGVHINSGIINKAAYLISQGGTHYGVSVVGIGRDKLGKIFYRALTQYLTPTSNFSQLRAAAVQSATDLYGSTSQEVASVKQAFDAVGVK

As for PMMA90-b-poly(PepAm21-co-DMA63) [P8], the “hydrodynamic diameter (DLS)” value in data set [1] (micelles in water, dynamic light scattering) was 28 nm. In data set [1] (spherical micelles assembled in water, transmission electron microscope), the “micelle diameter (TEM)” value is reported as 24 nm. Besides, the “morphology change of micelles upon treatment with thermolysin” value at thermolysin (TEM and DLS, spherical micelles before treatment) is “underwent a phase transition into a worm-like phase”. The “change of particle diameter with deactivated thermolysin” value on thermolysin (same cleavage conditions, thermolysin pretreated with ethylenediaminetetraacetic acid, DLS) is listed as “no change in diameter”.
